Activity calls are given as the source filed them. The calls are words filed in the database; no cut-off is given here.
What was measured:
[1] = test system: Poliovirus 3; test: Antiviral activity against Human poliovirus 3 strain Sabin infected in african green monkey Vero cells assessed as inhibition of virus-induced cytopathic effect after 3 days by MTS-based CPE reduction assay; type: functional, organism-based; details: Enterovirus C, 72 h
Outline: (§1)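 Confluent cells infected with 100 CCID50 virus, adsorbed 2 h at 37°C, then virus removed and serial compound dilutions added (DMSO stocks diluted in MEM with 2% FBS). Incubated 3 days at 37°C until full CPE in virus controls. Viability read by MTS/PMS, OD498 after 2 h. EC50 by logarithmic interpolation of % CPE protection. Mean of at least three independent experiments.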

[2] = Antiviral activity against Human rhinovirus 42 infected in african green monkey Vero cells assessed as inhibition of virus-induced cytopathic effect after 3 days by MTS-based CPE reduction assay; type: functional, cell-based; details: Rhinovirus B, 72 h
Outline: (§2)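 Confluent cells infected with 100 CCID50 virus; 2 h adsorption at 37°C (35°C for rhinovirus), then inoculum removed and serial compound dilutions added. Incubated 3 days at 37°C until full CPE in virus controls. MTS/PMS added for 2 h, OD498 read; % CPE from cell and virus controls; EC50 as 50% protection, by logarithmic interpolation. Mean of ≥3 independent experiments.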

[3] = test system: Coxsackievirus B3; test: Antiviral activity against Human coxsackievirus B3 harboring nonstructural protein 3A V45A mutant infected in african green monkey Vero cells assessed as inhibition of virus-induced cytopathic effect after 3 days by plaque assay; type: functional, organism-based; details: Enterovirus B, 72 h
[4] = test system: rhinovirus A45; test: Antiviral activity against Human rhinovirus 45 infected in african green monkey Vero cells assessed as inhibition of virus-induced cytopathic effect after 3 days by MTS-based CPE reduction assay; type: functional, organism-based; details: Rhinovirus A, 72 h; outline: as §2
[5] = test system: rhinovirus B14; test: Antiviral activity against Human rhinovirus 14 infected in african green monkey Vero cells assessed as inhibition of virus-induced cytopathic effect after 3 days by MTS-based CPE reduction assay; type: functional, organism-based; details: Rhinovirus B, 72 h; outline: as §2
[6] = Antiviral activity against Human coxsackievirus A16 (strain G-10) A16 infected in african green monkey Vero cells assessed as inhibition of virus-induced cytopathic effect after 3 days by MTS-based CPE reduction assay; type: functional, cell-based; details: Enterovirus A, 72 h; outline: as §2
[7] = test system: Coxsackievirus B3; test: Antiviral activity against Human coxsackievirus B3 harboring nonstructural protein 3A H57Y mutant infected in african green monkey Vero cells assessed as inhibition of virus-induced cytopathic effect after 3 days by plaque assay; type: functional, organism-based; details: Enterovirus B, 72 h
[8] = Antiviral activity against Human coxsackievirus A21 (strain Coe) infected in african green monkey Vero cells assessed as inhibition of virus-induced cytopathic effect after 3 days by MTS-based CPE reduction assay; type: functional, cell-based; details: Enterovirus C, 72 h; outline: as §1
[9] = test system: rhinovirus B86; test: Antiviral activity against Human rhinovirus 86 infected in african green monkey Vero cells assessed as inhibition of virus-induced cytopathic effect after 3 days by MTS-based CPE reduction assay; type: functional, organism-based; details: Rhinovirus B, 72 h; outline: as §2
[10] = Antiviral activity against Coxsackievirus B3 (strain Nancy) infected in african green monkey Vero cells assessed as inhibition of virus-induced cytopathic effect after 3 days by MTS-based CPE reduction assay; type: functional, cell-based; details: Enterovirus B, 72 h; outline: as §2
[11] = test system: Poliovirus 2; test: Antiviral activity against Human poliovirus 2 Sabin infected in african green monkey Vero cells assessed as inhibition of virus-induced cytopathic effect after 3 days by MTS-based CPE reduction assay; type: functional, organism-based; details: Enterovirus C, 72 h; outline: as §1
[12] = test system: rhinovirus A2; test: Antiviral activity against Human rhinovirus 2 infected in african green monkey Vero cells assessed as inhibition of virus-induced cytopathic effect after 3 days by MTS-based CPE reduction assay; type: functional, organism-based; details: Rhinovirus A, 72 h; outline: as §2
[13] = test system: rhinovirus A63; test: Antiviral activity against Human rhinovirus 63 infected in african green monkey Vero cells assessed as inhibition of virus-induced cytopathic effect after 3 days by MTS-based CPE reduction assay; type: functional, organism-based; details: Rhinovirus A, 72 h; outline: as §2
[14] = test system: Poliovirus 1; test: Antiviral activity against Human poliovirus 1 strain Sabin infected in african green monkey Vero cells assessed as inhibition of virus-induced cytopathic effect after 3 days by MTS-based CPE reduction assay; type: functional, cell-based; details: Enterovirus C, 72 h; outline: as §1
[15] = test system: rhinovirus A15; test: Antiviral activity against Human rhinovirus 15 infected in african green monkey Vero cells assessed as inhibition of virus-induced cytopathic effect after 3 days by MTS-based CPE reduction assay; type: functional, organism-based; details: Rhinovirus A, 72 h; outline: as §2
[16] = test system: rhinovirus A85; test: Antiviral activity against Human rhinovirus 85 infected in african green monkey Vero cells assessed as inhibition of virus-induced cytopathic effect after 3 days by MTS-based CPE reduction assay; type: functional, organism-based; details: Rhinovirus A, 72 h; outline: as §2
[17] = test system: Coxsackievirus B3; test: Antiviral activity against Human coxsackievirus B3 harboring nonstructural protein 3A I54F mutant infected in african green monkey Vero cells assessed as inhibition of virus-induced cytopathic effect after 3 days by plaque assay; type: functional, organism-based; details: Enterovirus B, 72 h
[18] = test system: rhinovirus B72; test: Antiviral activity against Human rhinovirus 72 infected in african green monkey Vero cells assessed as inhibition of virus-induced cytopathic effect after 3 days by MTS-based CPE reduction assay; type: functional, organism-based; details: Rhinovirus B, 72 h; outline: as §2
[19] = test system: rhinovirus A89; test: Antiviral activity against Human rhinovirus 89 infected in african green monkey Vero cells assessed as inhibition of virus-induced cytopathic effect after 3 days by MTS-based CPE reduction assay; type: functional, organism-based; details: Rhinovirus A, 72 h; outline: as §2
[20] = test system: rhinovirus A29; test: Antiviral activity against Human rhinovirus 29 infected in african green monkey Vero cells assessed as inhibition of virus-induced cytopathic effect after 3 days by MTS-based CPE reduction assay; type: functional, organism-based; details: Rhinovirus A, 72 h; outline: as §2
[21] = test system: rhinovirus A9; test: Antiviral activity against Human rhinovirus 9 infected in african green monkey Vero cells assessed as inhibition of virus-induced cytopathic effect after 3 days by MTS-based CPE reduction assay; type: functional, organism-based; details: Rhinovirus A, 72 h; outline: as §2
[22] = test system: rhinovirus A41; test: Antiviral activity against Human rhinovirus 41 infected in african green monkey Vero cells assessed as inhibition of virus-induced cytopathic effect after 3 days by MTS-based CPE reduction assay; type: functional, organism-based; details: Rhinovirus A, 72 h; outline: as §2
[23] = test system: rhinovirus B70; test: Antiviral activity against Human rhinovirus 70 infected in african green monkey Vero cells assessed as inhibition of virus-induced cytopathic effect after 3 days by MTS-based CPE reduction assay; type: functional, organism-based; details: Rhinovirus B, 72 h; outline: as §2
[24] = test system: rhinovirus A39; test: Antiviral activity against Human rhinovirus 39 infected in african green monkey Vero cells assessed as inhibition of virus-induced cytopathic effect after 3 days by MTS-based CPE reduction assay; type: functional, organism-based; details: Rhinovirus A, 72 h; outline: as §2
[25] = Antiviral activity against Human enterovirus 71 (strain BRCR) infected in african green monkey Vero cells assessed as inhibition of virus-induced cytopathic effect after 3 days by MTS-based CPE reduction assay; type: functional, cell-based; details: Enterovirus A, 72 h; outline: as §2
[26] = test system: Coxsackievirus B3; test: Antiviral activity against Human coxsackievirus B3 harboring wild type nonstructural protein 3A infected in african green monkey Vero cells assessed as inhibition of virus-induced cytopathic effect after 3 days by plaque assay; type: functional, organism-based; details: Enterovirus B, 72 h
[27] = test system: Coxsackievirus B3; test: Antiviral activity against Human coxsackievirus B3 harboring nonstructural protein 3A I8T mutant infected in african green monkey Vero cells assessed as inhibition of virus-induced cytopathic effect after 3 days by plaque assay; type: functional, organism-based; details: Enterovirus B, 72 h
[28] = Cytotoxicity against human HeLa cells; type: cell-based; details: read-out: TC50 (the source's name)
Outline: (§3)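 Cytotoxicity measured on confluent Vero and HeLa cells, given as 50% cytotoxic concentration; solubility limit in assay medium 100 µM.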

[29] = Cytotoxicity against african green monkey Vero cells; type: cell-based; details: chlorocebus sabaeus, read-out: TC50 (the source's name); outline: as §3
[30] = test system: Vero; test: Antiviral activity against Coxsackievirus B3 (strain Nancy) infected in african green monkey Vero cells assessed as inhibition viral replication at 25 uM administered at 1 hr interval starting at 1 hr before viral infection measured within first 3 hrs postinfection; type: functional, cell-based
Outline: (§4)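 Confluent Vero cells infected with 10⁴ CCID50 CVB3, 1 h adsorption at 37°C, inoculum replaced with medium. Compound (final 25 µM) added at 1-h intervals, starting 1 h before infection. At 8 h post-infection, supernatant and intracellular RNA collected and viral RNA quantified by one-step TaqMan qRT-PCR against a synthetic transcript standard curve; normalized to 0-h point; two independent experiments.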

[31] = test system: Coxsackievirus B3 (strain Nancy); test: Antiviral activity against Coxsackievirus B3 (strain Nancy) infected in buffalo green monkey cells assessed as inhibition of viral RNA accumulation at 2 mM by luciferase reporter gene assay; type: functional, cell-based
[32] = test system: Coxsackievirus B3; test: Inhibition of viral polyprotein processing in Coxsackievirus B3 (strain Nancy) infected in buffalo green monkey cells at 25 uM by SDS PAGE assay; type: functional, cell-based
Outline: (§5)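 Confluent BGM cells infected with CVB3 at MOI 50. At 5 h, methionine starvation for 30 min, then 30-min [35S]Met pulse with or without 25 µM compound. At 6 h, lysed in Tris-HCl pH 7.4/NaCl/EDTA/NP-40/0.05% SDS buffer; translation products resolved by SDS-PAGE. Three independent experiments.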

[33] = test system: Coxsackievirus B3 (strain Nancy); test: Antiviral activity against Coxsackievirus B3 (strain Nancy) infected in buffalo green monkey cells assessed as inhibition of viral RNA accumulation at 25 uM by luciferase reporter gene assay; type: functional, cell-based
Outline: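 BGM cells transfected with RNA from SalI-linearized CVB3 subgenomic replicon with luciferase replacing P1, with or without 25 µM compound. At set times post-transfection, cells washed with PBS, lysed, and luciferase measured as relative light units. Averages ± SD of three independent experiments.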

[34] = test system: Coxsackievirus B3; test: Inhibition of viral polyprotein synthesis in Coxsackievirus B3 (strain Nancy) infected in buffalo green monkey cells at 25 uM by SDS PAGE assay; type: functional, cell-based; outline: as §5
[35] = test system: Vero; test: Antiviral activity against Coxsackievirus B3 (strain Nancy) infected in african green monkey Vero cells assessed as inhibition of virus-induced cytopathic effect after 3 days by plaque assay; type: functional, cell-based
Outline: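 Confluent Vero cells infected with CVB3 for 2 h at 37°C with gentle shaking, washed twice with PBS, then overlaid with 0.4% agar with or without compound. After 3-4 days, fixed with 4% formaldehyde, agar removed, Giemsa-stained and plaques counted. Read at day 3 post-infection; averages ± SD of three independent experiments.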

[36] = test system: Vero; test: Antiviral activity against Coxsackievirus B3 (strain Nancy) infected in african green monkey Vero cells assessed as inhibition viral replication at 25 uM administered at 1 hr interval starting at 3 hrs after viral infection; type: functional, cell-based; outline: as §4

Row | Compound | EC50 [1] | EC50 [2] | EC50 [3] | EC50 [4] | EC50 [5] | EC50 [6] | EC50 [7] | EC50 [8] | EC50 [9] | EC50 [10] | EC50 [11] | EC50 [12] | EC50 [13] | EC50 [14] | EC50 [15] | EC50 [16] | EC50 [17] | EC50 [18] | EC50 [26] | EC50 [27] | also measured
1 | CC(C)S(=O)(=O)n1c(N)nc2ccc(/C(=N/O)c3ccccc3)cc21 [ENVIROXIME] | 0.04 µM | 0.11 µM | 1.5 µM | 0.25 µM | 0.11 µM | 0.12 µM | 1.7 µM | 0.48 µM | 0.14 µM | 1.9 µM | 0.06 µM | 0.026 µM | 0.027 µM | 0.19 µM | 0.042 µM | 0.033 µM | 1.8 µM | 0.72 µM | 0.5 µM | 0.7 µM | EC50 [19]: 0.1 µM; EC50 [20]: 0.029 µM; EC50 [21]: 0.038 µM; EC50 [22]: 0.027 µM; EC50 [23]: 0.11 µM; EC50 [24]: 0.028 µM; EC50 [25]: 0.15 µM
2 | C[C@@H](NC(=O)c1cccc(-c2c[nH]c(-c3cc4ccccc4cn3)n2)c1)c1ccc(F)cc1 | – | – | – | – | – | – | – | – | – | – | – | – | – | – | – | – | – | – | – | – | CC50 [28]: > 100 µM; CC50 [29]: > 100 µM
3 | Fc1cccc(F)c1C1SCc2nc3cc(C(F)(F)F)ccc3n21 (stereo not drawn) | – | – | 3.6 µM | – | – | – | 3.4 µM | – | – | – | – | – | – | – | – | – | 3.7 µM | – | 2.9 µM | 2.9 µM | –
4 | C[C@@H](NC(=O)c1cccc(-c2cnc(-c3cc4ccccc4cn3)[nH]2)c1)c1ccc(F)cc1 | 0.27 µM | > 50 µM | 17.7 µM | 0.99 µM | > 50 µM | 0.85 µM | 15.3 µM | 5.34 µM | > 50 µM | 1.2 µM | 0.58 µM | 0.8 µM | 0.091 µM | 0.51 µM | > 50 µM | 1.22 µM | 19.8 µM | > 50 µM | 1.9 µM | 6 µM | inhibition [30]: Active; EC50 [19]: > 50 µM; EC50 [20]: 0.77 µM; inhibition [31]: Active; inhibition [32]: inactive; inhibition [33]: Active; EC50 [21]: > 50 µM; EC50 [22]: > 50 µM; EC50 [23]: > 50 µM; inhibition [34]: inactive; inhibition [35]: Dose-dependent effect; EC50 [24]: 0.65 µM; EC50 [25]: > 60 µM; inhibition [36]: inactive
